Assay outcomes: PubChem, SRMLSC
Sampled rows, rich in hits. Any-hit rate of the full collection: about 2.6%.
Yeast lifespan up = compounds extending yeast replicative lifespan, primary screen, S. cerevisiae, OD615; S. cerevisiae growth with nicotinamide; deaD strain in restrictive glucose medium; inhibition of the nicotinamide effect, % at 10 µM; 0.68% of 130,000 active;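 active = inhibition above a set limit, placed 3 SD over the median of all compounds, cut at about 26% in these data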
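Test system: DeaD-strain S. cerevisiae / Buffer or medium: restrictive glucose medium / Also added: nicotinamide 1.5 mM / Doses: one concentration, 10 µM, DMSO 0.25% / Schedule: 48 h at 30 °C / Signal: OD615 measurement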
Yeast growth inh = growth inhibitors of yeast BB579 in restrictive medium, primary screen, yeast lifespan-shortening project, S. cerevisiae; 0.51% of 140,000 active; AID 804, 2007; inhibition, % at 10 µM; OD615, 48 h;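 active = inhibition above a set limit, 3 SD over the mean compound inhibition, cut at about 44% in these data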
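System: Saccharomyces cerevisiae DeaD strain BB579, replicative lifespan model yeast. Buffer or medium: restrictive glucose-based CSMM-D medium. Doses: one dose, 10 µM compound with 0.25% DMSO. Timing: 4 h preincubation and 48 h exposure at 30 °C. Detection: turbidity as optical density at 615 nm. Benchmarks: amphotericin B 10 µg/mL, positive.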
RAM network inh = inhibitors of the yeast RAM network, primary screen, dse1pr::URA3 reporter, 5-FOA selection | S. cerevisiae dse1pr::URA3 reporter, 5-FOA growth OD615, 2 d; analog-sensitive cbk1-as2 kinase mutant strain | inhibition, % at 50 µM | 1.8% of 190,000 active;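 active = inhibition above a set limit, 3 SD over mean compound inhibition, cut at about 8.4% in these data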;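 note: inhibition rescues growth on 5-FOA so higher OD means more RAM inhibition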
Numbers stand for hits; . = inactive; / = no result shown.

SMILES	Yeast lifespan up	Yeast growth inh	RAM network inh
NS(=O)(=O)c1ccc(CCNC(=O)CSc2nc3ccccc3c(=O)n2CCC(=O)N2CCCCC2)cc1	/	/	.
COc1ccc(-c2cnnc(N/N=C/c3ccc(C)o3)n2)cc1	/	/	.
COc1ccc(/C=C/C(=O)CC(O)(c2ccccc2)C(F)(F)F)cc1 (stereo unspecified)	/	.	.
CCOC(=O)Cn1cc(C#N)c2cccc(CC)c21	/	/	.
COc1ccc(C2CC(c3ccccc3)=NN2C(=O)CSc2ncn[nH]2)cc1 (stereo unspecified)	/	/	.
Cc1cc(NC(=O)c2c(Br)c(C)nn2C)no1	.	.	.
C/C(Cc1ccccc1)=N\NC(=O)CNC(=O)c1ccc(C(C)(C)C)cc1	.	.	.
COc1cc(C(=O)CCN2CCC(c3ccccc3)C2)cc(OC)c1OC (stereo unspecified)	.	.	.
COc1cc(/C=C(\C#N)c2ccccn2)ccc1OCC(=O)Nc1cccc(C(F)(F)F)c1	.	.	.
C/C(=N/NC(=O)c1ccco1)c1ccc(NC(=O)c2ccc(F)cc2)cc1	.	.	.
COc1ccc2nc(NC(=O)C(NS(=O)(=O)c3cccs3)C(C)C)sc2c1 (stereo unspecified)	.	.	8.8
O=C(N/N=C\c1c(O)ccc2ccccc12)c1ccc(Cn2cccn2)o1	.	.	.
NC(=O)c1ccc(N=Cc2ccc([N+](=O)[O-])s2)cc1	.	100	.
CCOc1ccc(C2=C(C=Nc3c(C)n(C)n(-c4ccccc4)c3=O)C(c3ccc(F)cc3)c3ccccc3O2)cc1 (stereo unspecified)	.	.	8.5
CCCN(CC1CC1)C(=O)COC(=O)c1ccc2c(c1)C(=O)N(c1ccc(OCC)cc1)C2=O	/	/	10.7
CSc1nnc(C)c(/C=C/NOCc2cccc(F)c2)n1	/	/	.
O=S(=O)(NCc1ccccc1)c1ccc(S(=O)(=O)N(Cc2cccs2)CC2CCCO2)cc1 (stereo unspecified)	.	.	8.9
Cc1cc(C)cc(CC2CC(=O)N(c3ccc(Cl)cn3)C2=O)c1 (stereo unspecified)	43	.	.
CN1C(=O)/C(=N/OC(=O)c2ccccc2)c2ccccc21	.	100	.
Cc1cc(C)c(N2CCN(S(=O)(=O)N3CCCCCC3)CC2)c(C)c1	.	.	11
COC(=O)c1ccc(CSc2nc3ccccc3c(=O)n2CC(C)C)o1	.	.	9.1
CC(NC(=O)Nc1ccc(Cl)cc1)C(c1cccs1)N1CCOCC1 (stereo unspecified)	.	48.5	.
CCC(C)c1ccc(NC(=O)COc2c(F)c(F)c(C(F)(F)F)c(F)c2F)cc1 (stereo unspecified)	.	.	10
COc1cccc(-c2nc(SCC(=O)Nc3nc(-c4ccccc4)c(C)s3)[nH]c(=O)c2C#N)c1	/	/	.
Cc1ccc(C(C)C)c(OCC(=O)NNC(=O)C(C(C)C)N2C(=O)c3ccccc3C2=O)c1 (stereo unspecified)	.	.	.
SMILES	Yeast lifespan up	Yeast growth inh	RAM network inh
COc1ccc2nc(N/C(=N/S(=O)(=O)c3cccs3)c3ccccc3Cl)sc2c1	/	/	.
CCCC(=O)Nc1nc2ccc(OC)cc2s1	.	.	.
CCCC(=O)Nc1cc(C(F)(F)F)ccc1N1CCOCC1	/	/	.
Cc1noc(C)c1COc1ccc(C(=O)OCC(=O)Nc2ccc3c(c2)OCO3)cc1	.	.	.
CC(C)(C)C(=O)CSc1nnc(Nc2ccccc2)s1	/	/	.
Cc1cc(N=Cc2c(O)n(-c3ccc4c(c3)OCO4)c(=O)c3ccccc23)ccn1	.	.	.
Cc1ccc(S(=O)(=O)N(C)c2cc(S(=O)(=O)Nc3ccncc3)c(C)cc2C)cc1	.	.	.
CC(C)N=C(NS(=O)(=O)c1ccccc1)C(Cl)(Cl)Cl	40	.	.
O=C(Cc1ccc(Cl)cc1Cl)Nc1cccc(S(=O)(=O)Nc2ccccc2F)c1	.	.	8.8
CCN(CC)C(=O)/C=C/c1ccc(OC)c(S(=O)(=O)N2CCCCC2)c1	/	/	.
CC1=NNC(=O)c2ccccc2O1	/	/	.
CNC(=O)COc1ncnc2sccc12	.	.	.
C/C(=N/NC(=O)CNC(=O)c1ccccn1)c1ccccc1	.	.	.
CCc1ccc(C2C(C(=O)O)c3ccccc3C(=O)N2C)cc1 (stereo unspecified)	.	.	.
CN1CCN(c2ccc(Cl)cc2NC(=O)/C=C/c2ccc(F)cc2)CC1	/	/	.
CNS(=O)(=O)c1cc(N(C)S(=O)(=O)c2ccc(C)cc2)c(C)cc1C	/	/	10
C=CCNC(=O)c1ccc2c(=O)n(CCCN3CCCC3=O)c(=S)[nH]c2c1	/	/	.
N=c1n(CCN2CCOCC2)c2ccccc2n1CC(=O)c1ccc(Cl)c(Cl)c1	.	94.9	.
C/C(=N/NC(=O)C1CC1(c1ccccc1)c1ccccc1)c1cccs1 (stereo unspecified)	.	.	.
CCCc1nc2ccccc2c(=O)n1CC(=O)c1ccccc1	/	/	.
